Reference: paper PMC7037572 (Journal of Advanced Research, 2020)

Legend:
Assay type in all cases: cell-based
Conditions in all cases: pre-treated 1 h, MSU 500 μg/ml 12 h
NLRP3 inflammasome = test: Western blot of NLRP3, ASC and Caspase-1 p20 in MSU-treated THP-1 cells
In short: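 THP-1 cells (PMA-differentiated, pre-treated 1 h, MSU 500 μg/ml 12 h) were lysed in RIPA buffer. Lysates were resolved by 8–12% SDS-PAGE and transferred to PVDF. After blocking, membranes took primary antibodies overnight at 4 °C, three TBST washes and HRP secondary antibodies for 2 h, with ECL detection. n = 4 per group; mean ± SD; one-way ANOVA/Tukey.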

MSU-treated THP-1 cells [1] = test: cAMP levels in MSU-treated THP-1 cells
MSU-treated THP-1 cells [2] = test: IL-1β in culture supernatants of MSU-treated THP-1 cells
In short: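 PMA-differentiated THP-1 cells (ATCC) were pre-treated 1 h with the test compound or a reference P2Y14R antagonist, then stimulated with MSU (500 μg/ml) for 12 h. IL-1β in collected culture supernatants was measured by ELISA kit. n = 4 per group; mean ± SD; one-way ANOVA with Tukey test, p < 0.05.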

O=C(O)c1cc(-c2ccc(C3CCNCC3)cc2)c2ccc(-c3ccc(C(F)(F)F)cc3)cc2c1 [PPTN]
effect on MSU-increased protein expressions of NLRP3, ASC and Caspase-1 p20 (NLRP3 inflammasome): reversed | effect on MSU-induced decrease of cAMP concentrations (MSU-treated THP-1 cells [1]): reversed | effect on IL-1β release into the supernatant (MSU-treated THP-1 cells [2]): apparently inhibited the release of IL-1β
